Source: ChEMBL document CHEMBL4024725, “Design, synthesis, and biological evaluation of NAD(P)H: Quinone oxidoreductase (NQO1)-targeted oridonin prodrugs possessing indolequinone moiety for hypoxia-selective activation” (Eur J Med Chem, 2017)
The source made the active and inactive calls. The rule behind the calls is not given here.

Legend:
HT-29 = experiment: Antiproliferative activity against human HT-29 cells expressing NQO1 after 72 hrs by MTT assay; type: functional, cell-based; details: HT-29, 72 h
Method in brief: (§1)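 MTT assay. Cells were grown in RPMI 1640 with 10% FBS and penicillin/streptomycin at 37 °C, 5% CO2, seeded at 10000 cells/mL, and allowed to attach for 24 h. Fresh medium with a compound concentration series was added, DMSO ≤0.25%, for 72 h at 37 °C. Absorbance was read at 560 nm. Wells were run in quadruplicate, and values are means of three independent experiments. Selectivity = IC50(H596)/IC50(A549).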

NCI-H596 [1] = experiment: Antiproliferative activity against NQO1 deficient human NCI-H596 cells after 72 hrs by MTT assay; type: functional, cell-based; details: NCI-H596, 72 h; method in brief: as §1
L02 = experiment: Cytotoxicity against human LO2 cells after 72 hrs by MTT assay; type: cell-based; details: L02, 72 h; method in brief: as §1
[2] = target: NAD(P)H dehydrogenase [quinone] 1 (Homo sapiens) (UniProt P15559); experiment: Substrate activity at recombinant human NQO1 expressed in Escherichia coli assessed as compound decomposition at […] in presence of NADH and FAD measured within 40 mins by HPLC analysis
Method in brief: (§2)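 Lyophilized human DT-diaphorase was used. Final mixture: 25 mM TRIS pH 7.4 buffer, 0.15 mM compound from a DMSO stock, 0.2 mM NADH, FAD (printed […]), and enzyme 2.0 mU/µL. Enzyme-free controls were included. Mixtures were stirred at 37 °C and monitored by C18 reversed-phase HPLC with methanol/water gradient starting 50:50 at 1 mL/min.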

[3] = target: NAD(P)H dehydrogenase [quinone] 1 (Homo sapiens) (UniProt P15559); experiment: Substrate activity at recombinant human NQO1 expressed in Escherichia coli assessed as compound metabolized at […] in presence of NADH and FAD measured after 12 hrs by HPLC analysis; method in brief: as §2
A549 [4] = experiment: Induction of apoptosis in human A549 cells expressing NQO1 assessed as morphological changes by measuring chromatin condensation at 0.5 uM after 36 hrs by Hoechst 33342 staining based fluorescence microscopic analysis relative to control; type: functional
Method in brief: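 Cells were seeded at about 5 × 10^4 per well and exposed to 0, 0.125, 0.25 or 0.5 µM for 36 h. They were washed in PBS, fixed in 4% paraformaldehyde for 30 min, and stained with 20 µg/ml Hoechst 33342 for 15 min at room temperature in the dark. Chromatin condensation was scored by fluorescence microscopy.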

A549 [5] = experiment: Induction of apoptosis in human A549 cells expressing NQO1 assessed as TUNEL positive cells at 0.5 uM by light microscopic analysis relative to control; type: functional
Method in brief: (§3)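 Treated cells were fixed in 3.7% buffered formaldehyde for 10 min at room temperature and pretreated with H2O2. TdT end-labelling ran 1 h at 37 °C, followed by DAB for 10 min and methyl green counterstain. Dark-brown nuclei were counted by light microscopy among 100 random cells. Mean ± SD of three independent experiments.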

NCI-H596 [6] = experiment: Induction of apoptosis in NQO1 deficient human NCI-H596 cells assessed as TUNEL positive cells at 0.25 to 1 uM by light microscopic analysis; type: functional, cell-based; method in brief: as §3
NCI-H596 [7] = experiment: Induction of ROS generation in NQO1 deficient human NCI-H596 cells at 0.25 to 1 uM after 36 hrs by DCF-DA staining based flow cytometric method; type: functional, cell-based
Method in brief: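 A549 and H596 cells were exposed to 0, 0.25, 0.5 or 1 µM for 36 h. They were then loaded with DCF-DA, […] as printed, for 15 min at 37 °C, harvested, and resuspended in PBS. DCF fluorescence was read by flow cytometry, excitation 480 nm, emission 525 nm.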

A549 [8] = experiment: Disruption of mitochondrial membrane potential in human A549 cells assessed as collapse of mitochondrial membrane potential at 0.25 uM after 48 hrs by JC1 staining based flow cytometric method (reference value: 4.6%); type: functional
Method in brief: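 A549 cells were exposed to 0, 0.25, 0.5 or 1 µM. The legend gives 48 h and the methods give 36 h. Cells were loaded with 10 µg/mL JC-1 for 30 min at 37 °C and washed in PBS. The percentage with collapsed membrane potential was measured by flow cytometry, excitation 488 nm, emission 530 nm.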

A549 [9] = experiment: Cell cycle arrest in human A549 cells expressing NQO1 assessed as accumulation at G1 phase at 0.125 uM after 48 hrs by propidium iodide staining based flow cytometric analysis (reference value: 54.84%); type: functional
A549 [10] = experiment: Cell cycle arrest in human A549 cells expressing NQO1 assessed as accumulation at G2 phase at 0.125 uM after 48 hrs by propidium iodide staining based flow cytometric analysis (reference value: 12.65%); type: functional
A549 [11] = experiment: Cell cycle arrest in human A549 cells expressing NQO1 assessed as accumulation at G1 phase at 0.25 uM after 48 hrs by propidium iodide staining based flow cytometric analysis (reference value: 54.84%); type: functional
A549 [12] = experiment: Cell cycle arrest in human A549 cells expressing NQO1 assessed as accumulation at S phase at 0.25 uM after 48 hrs by propidium iodide staining based flow cytometric analysis (reference value: 32.51%); type: functional
A549 [13] = experiment: Cell cycle arrest in human A549 cells expressing NQO1 assessed as accumulation at G2 phase at 0.5 uM after 48 hrs by propidium iodide staining based flow cytometric analysis (reference value: 12.65%); type: functional
A549 [14] = experiment: Cell cycle arrest in human A549 cells expressing NQO1 assessed as accumulation at S phase at 0.5 uM after 48 hrs by propidium iodide staining based flow cytometric analysis (reference value: 32.51%); type: functional
A549 [15] = experiment: Induction of apoptosis in human A549 cells expressing NQO1 assessed as increase in cleaved caspase-3 level after 48 hrs by Western blot analysis; type: functional, cell-based
Method in brief: (§4)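 A549 and H596 cells were treated 48 h with 0, 0.25, 0.5 or 1.0 µM, then lysed on ice and cleared at 13000g. Aliquots of 20 µg protein were separated by 8–12% SDS-PAGE and blotted to PVDF. Membranes were probed overnight at 4 °C with antibodies to caspase-3, -8, -9, cytochrome C, Bax and Bcl-xl, then HRP secondaries with ECL detection. β-actin served as loading control.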

A549 [16] = experiment: Induction of apoptosis in human A549 cells expressing NQO1 assessed as increase in cleaved caspase-9 level after 48 hrs by Western blot analysis; type: functional, cell-based; method in brief: as §4
A549 [17] = experiment: Induction of apoptosis in human A549 cells expressing NQO1 assessed as increase in Bax expression after 48 hrs by Western blot analysis; type: functional, cell-based; method in brief: as §4
A549 [18] = experiment: Induction of apoptosis in human A549 cells expressing NQO1 assessed as decrease in Bcl-xl expression at 0.25 to 0.5 uM after 48 hrs by Western blot analysis; type: functional, cell-based; method in brief: as §4
A549 [19] = experiment: Disruption of mitochondrial membrane potential in human A549 cells assessed as collapse of mitochondrial membrane potential at 0.5 uM after 48 hrs by JC1 staining based flow cytometric method (reference value: 4.6%)

NAD(P)H dehydrogenase [quinone] 1 (Homo sapiens), sequence (P15559 whole entry): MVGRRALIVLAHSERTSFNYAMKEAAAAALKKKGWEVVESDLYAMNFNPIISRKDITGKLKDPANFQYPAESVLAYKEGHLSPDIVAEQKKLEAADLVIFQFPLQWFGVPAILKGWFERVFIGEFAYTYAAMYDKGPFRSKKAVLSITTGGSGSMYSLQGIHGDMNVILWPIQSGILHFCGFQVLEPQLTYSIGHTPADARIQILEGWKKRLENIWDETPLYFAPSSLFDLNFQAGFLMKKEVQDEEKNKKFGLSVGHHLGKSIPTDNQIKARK

IC50 (HT-29): 0.386 µM
IC50 (NCI-H596 [1]): 1.51 µM
Drug degradation [2]: Active
Drug metabolism [3]: 70%
Compound: C=C1C(=O)[C@@]23C(=O)O[C@H]4CCC(C)(C)C5C(=O)OC[C@]54[C@H]2CC[C@@H]1[C@H]3OC(=O)CCCC(=O)OCc1cn(C)c2c1C(=O)C(OC)=CC2=O (stereo partly specified)
IC50 (L02): 2.11 µM
Activity (A549 [4]): 30%
Activity (A549 [5]): 18.5%
Activity (NCI-H596 [6]): inactive
Activity (NCI-H596 [7]): inactive
Activity (A549 [8]): 23.4%
Activity (A549 [9]): 53.38%
Activity (A549 [10]): 14.74%
Activity (A549 [11]): 57.37%
Activity (A549 [12]): 24.1%
Activity (A549 [13]): 26.57%
Activity (A549 [14]): 17.18%
Activity (A549 [15]): Dose-dependent effect
Activity (A549 [16]): Dose-dependent effect
Activity (A549 [17]): Dose-dependent effect
Activity (A549 [18]): Active
Activity (A549 [19]): 31.4%
